Screening data deposited in PubChem by several laboratories.
Shown are actives, neighbours in structure and some others; about 4.1% of the full set was active somewhere.
DNA FID counter – counter-screen for HCV NS3 helicase inhibitors: DNA intercalator displacement | DNA fluorescent intercalator displacement, fluorescence | inhibition, % at 7.9 µM | actives 0.17% (n = 290,000); in the data active means inhibition above about 37%;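 further: 0% = vehicle and 100% = reference compound; higher means more ethidium bromide displaced from hairpin DNA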
MEKK3 PB1 HTS – raises or lowers MEK5 binding to the human MEKK3 PB1 domain | Q99759 | bead-based flow cytometry, Alexa488-MEK5 binding to MEKK3; actives lie on both sides; 0 = blocked by unlabeled MEK5, 100 = vehicle | binding response (% of control), % at 10 µM | actives 1.4% (n = 290,000);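 active means binding response more than 3 SD above or below the average of its plate-row segment, actives on both sides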;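 further: Alexa488 bead fluorescence after subtracting the streptavidin-only scavenger bead signal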
Target sequence (Q99759 whole entry, looked up, the tested form may be a part): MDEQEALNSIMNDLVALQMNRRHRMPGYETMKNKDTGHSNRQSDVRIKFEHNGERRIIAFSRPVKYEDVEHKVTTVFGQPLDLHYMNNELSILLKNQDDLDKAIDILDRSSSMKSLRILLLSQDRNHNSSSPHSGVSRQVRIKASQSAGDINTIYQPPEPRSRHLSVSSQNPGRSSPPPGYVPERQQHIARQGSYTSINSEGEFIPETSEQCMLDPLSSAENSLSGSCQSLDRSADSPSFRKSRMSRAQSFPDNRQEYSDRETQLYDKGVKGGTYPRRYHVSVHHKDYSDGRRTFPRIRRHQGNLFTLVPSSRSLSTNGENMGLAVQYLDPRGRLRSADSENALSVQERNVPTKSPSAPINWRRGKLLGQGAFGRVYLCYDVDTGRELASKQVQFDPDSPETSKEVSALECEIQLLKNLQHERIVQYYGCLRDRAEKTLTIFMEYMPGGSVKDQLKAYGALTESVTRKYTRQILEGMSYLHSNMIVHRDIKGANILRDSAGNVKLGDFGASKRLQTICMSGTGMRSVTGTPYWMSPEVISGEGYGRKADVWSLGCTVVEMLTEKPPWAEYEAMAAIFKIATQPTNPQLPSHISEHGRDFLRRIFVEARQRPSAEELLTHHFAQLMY
T cruzi repl – blocks replication of Trypanosoma cruzi; actives 1.4% (n = 300,000); AID 1885; inhibition, % (test concentration not listed); T. cruzi beta-gal in NIH3T3, luminescence, 90 h;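 active means mean inhibition across valid replicates above about 55%, limit read from the data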;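 further: signal also drops with host cell toxicity which is not excluded here; 0% = plate median of DMSO wells and 100% = zero luminescence signal; higher percent means less beta-gal luminescence so fewer parasites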
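Test system: β-gal T. cruzi (Tulahuen C4) inside NIH/3T3 cells / Quantity: 5,000 cells/well / Measured by: luminescence from GalScreen with 0.05% NP40, read after 60 min / Medium: DMEM plus 2% FBS / Measure: parasite load inhibition, % / Reagent: Tulahuen C4 trypomastigotes, 5000/well / Schedule: co-culture of at least 90 h after 3 h attachment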
MEKK2mut PB1 HTS – signal of MEK5 binding to mutant human MEKK2 PB1 domain; bead flow cytometry, Alexa488-MEK5 binding to MEKK2 mutant; percent response, % at 10 µM; AID 1530; actives 0.35% (n = 290,000); in the data active means percent response above about 24%, passing the limit was not always enough
NS3 helicase inh – inhibitors of Hepatitis C virus NS3 helicase. NS3 helicase DNA unwinding, Cy5 molecular beacon fluorescence. inhibition, % at 10.9 µM. actives 0.56% (n = 290,000);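 active means inhibition above the mean of all tested compounds plus 3 SD, set per campaign, cut at about 35% in these data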;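 further: 0% = DMSO wells and 100% = thioflavine S control wells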
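assay system = NS3 helicase fragment of HCV | buffer or medium = MOPS pH 6.5, MgCl2, DTT, Tween20, BSA | timing = 60 min unwinding reaction at 25 °C after ATP addition | signal = Cy5 beacon fluorescence read at start and 1 h | read-out basis = % inhibition of unwinding | control set = low DMSO, high thioflavine S at 110 µM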
MEKK2wt PB1 HTS – raises or lowers MEK5 binding to wildtype human MEKK2 PB1 domain; binding response (% of control), % at 10 µM; bead flow cytometry, Alexa488-MEK5 binding to MEKK2 WT; actives lie on both sides; AID 1531; Q9Y2U5; actives 1.1% (n = 290,000); in the data active means binding response below about 67% or above about 130%
Active calls of the source: *; . = no result given.

SMILES	DNA FID counter	MEKK3 PB1 HTS	T cruzi repl	MEKK2mut PB1 HTS	NS3 helicase inh	MEKK2wt PB1 HTS
CN(C)CCCN(C(=O)c1cc(-c2cccs2)nc2ccccc12)c1nc2ccc(F)cc2s1	40.1*	109.0	29.8	54.0*	-37.9	203.0*
CCC1OC2(C)OC(=N)C1(C#N)C(C#N)(C#N)C2c1ccccc1 (stereo unspecified)	-1.4	112.0	-8.9	-1.0	8.8	105.0
c1ccc(CSc2ccc(-c3ccccn3)nn2)cc1	-15.5	100.0	57.8*	-11.0	-2.3	81.0
COc1ccc(CN2CCN(c3nc4ccccc4s3)CC2)cc1	-13.8	102.0	3.0	-1.0	22.9	102.0
CS(=O)(=O)N1N=C(c2cccs2)CC1c1ccccc1 (stereo unspecified)	-1.8	95.0	-13.1	12.0	2.3	0.0*
O=C(CN1C(=O)c2cccnc2Oc2ccc(Cl)cc21)Nc1ccccc1F	-30.6	101.0	13.2	10.0	8.0	10.0*
COc1ccc(/C=C2\N=C(c3ccccc3)NNC2=O)cc1	0.3	102.0	-4.2	-4.0	3.4	97.0
CN1CCC(OC(=O)c2ccc(Cl)cc2Cl)CC1	13.2	96.0	57.9*	-8.0	7.5	83.0
Cc1ccc(Cl)cc1NC(=S)N(Cc1ccccc1)Cc1cccnc1	-10.1	95.0	76.3*	-5.0	6.8	98.0
CCOc1ccccc1CN1CCN(Cc2cccc3c2OCO3)CC1CCO (stereo unspecified)	-3.8	98.0	42.1	-7.0	-5.0	91.0
O=C(CN1CCCCC1)NC(=O)NC1CCCC1	0.7	117.0	0.1	-1.0	-4.9	104.0
CN(C)CCCN(C(=O)c1ccco1)c1nc2ccc(Cl)cc2s1	17.7	100.0	50.2	9.0	-6.2	121.0
Cc1cccc(OC(C)C(=O)N/N=C\c2ccncc2)c1 (stereo unspecified)	-3.2	103.0	-23.8	5.0	-17.1	102.0
Nc1sc(-c2ccccc2)n[n+]1Cc1cccc2cccnc12	7.9	100.0	60.2*	3.0	-44.4	108.0
COc1cccc(NC(=O)c2cccc(N3C(=O)C4C5C=CC(C5)C4C3=O)c2)c1 (stereo unspecified)	-15.2	91.0	9.2	-10.0	-7.4	98.0
COCCN=C1N[C@@H](c2cccc(C(F)(F)F)c2)C(C(=O)OC)=C(C)N1Cc1ccccc1	29.7	103.0	26.3	12.0	-139.1	114.0
N=C1S/C(=C\c2ccco2)C(=O)N1c1nccs1	-9.9	98.0	55.8*	-4.0	23.9	91.0
Cc1ccc(/C=N\NC(=O)c2ccc(Cn3cc(Br)c([N+](=O)[O-])n3)o2)o1	1.2	94.0	73.7*	-6.0	3.2	97.0
NS(=O)(=O)c1ccc(N/N=C/c2cn(-c3ccccc3)nc2-c2cccs2)c([N+](=O)[O-])c1	0.9	95.0	67.4*	-4.0	-1.5	85.0
O=C1/C(=C/c2ccc(Cl)cc2)NC(=S)N1Cc1cccnc1	1.4	89.0	19.4	-9.0	-1.8	90.0
CN1CCN(c2ccc(NC(=S)NC(=O)c3cccc4c(Cl)cccc34)cc2)CC1	2.3	101.0	17.0	28.0*	-81.6	170.0*
O=C1CS/C(=N/N=C/c2c[nH]c3ccccc23)N1	-0.6	98.0	-12.7	-5.0	-8.6	93.0
C/C(=N/Nc1ccnc2cc(Cl)ccc12)c1ccc(N)cc1	.	.	60.2*	.	.	.
COc1ccc(C(=O)Nc2ncc3c(n2)CC(C)CC3=O)cc1 (stereo unspecified)	-10.5	89.0	63.9*	-1.0	3.8	100.0
COc1ccc(CN(C(=O)CSc2nnc(-c3ccccc3C)o2)c2ccc(F)cc2)cc1	-23.9	110.0	16.4	5.0	6.0	91.0
